According to ChEMBL document CHEMBL1275468, “Plasmid-mediated qnrB2 and carbapenemase gene bla(KPC-2) carried on the same plasmid in carbapenem-resistant ciprofloxacin-susceptible Enterobacter cloacae isolates” (2008):
Converted amounts (≈) assume the structure as drawn.

How the values were obtained:
Type in all cases: functional
Enterobacter cloacae [1] = assay: Antimicrobial activity against Enterobacter cloacae isolate 1 containing PFGE genetic clone A expressing qnrB2 and beta-lactamase KPC-2 and SHV-12 gene by Etest
Enterobacter cloacae [2] = assay: Antimicrobial activity against Enterobacter cloacae isolate 4469 containing PFGE genetic clone C expressing qnrB2 and beta-lactamase KPC-2 and SHV-12 gene by Etest
Enterobacter cloacae [3] = assay: Antimicrobial activity against Enterobacter cloacae isolate 18 containing PFGE genetic clone A expressing qnrB2 and beta-lactamase KPC-2 and SHV-12 gene by Etest
Enterobacter cloacae [4] = assay: Antimicrobial activity against Enterobacter cloacae isolate 649 containing PFGE genetic clone B expressing qnrB2 and beta-lactamase KPC-2 and SHV-12 gene by Etest
Escherichia coli [5] = assay: Antimicrobial activity against Escherichia coli T-625 harboring expressing qnrB2 and beta-lactamase KPC-2 and SHV-12 gene by Etest
Summary of the method: (§1)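 MIC read by Etest. Strains are E. coli GeneHogs (recA1) transformants. Plasmid DNA from clinical E. cloacae isolates was introduced by electroporation. Transformants were selected on LB agar with 100 μg/ml ampicillin, then PCR-screened for blaKPC, blaSHV and qnr genes.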

Enterobacter cloacae [6] = assay: Antimicrobial activity against Enterobacter cloacae isolate 185 containing PFGE genetic clone A expressing qnrB2 aac(6')-Ib-cr and beta-lactamase KPC-2 and SHV-12 gene by Etest
Enterobacter cloacae [7] = assay: Antimicrobial activity against Enterobacter cloacae isolate 625 containing PFGE genetic clone A expressing qnrB2 and beta-lactamase KPC-2 and SHV-12 gene by Etest
Enterobacter cloacae [8] = assay: Antimicrobial activity against Enterobacter cloacae isolate 837 containing PFGE genetic clone B expressing qnrB2 and beta-lactamase KPC-2 and SHV-12 gene by Etest
Escherichia coli [9] = assay: Antimicrobial activity against Escherichia coli T-781 harboring expressing qnrB2 and beta-lactamase KPC-2 and SHV-12 gene by Etest; summary of the method: as §1
Enterobacter cloacae [10] = assay: Antimicrobial activity against Enterobacter cloacae isolate 656 containing PFGE genetic clone A expressing beta-lactamase KPC-2 and SHV-12 gene by Etest
Enterobacter cloacae [11] = assay: Antimicrobial activity against Enterobacter cloacae isolate 140 containing PFGE genetic clone A expressing beta-lactamase KPC-2 and SHV-12 gene by Etest
Escherichia coli [12] = assay: Antimicrobial activity against Escherichia coli GeneHogs by Etest
Summary of the method: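 MIC read by Etest on the plasmid-free electroporation recipient, E. coli GeneHogs (recA1 mutant).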

Enterobacter cloacae [13] = assay: Antimicrobial activity against Enterobacter cloacae isolate 622 containing PFGE genetic clone A expressing qnrB2 and beta-lactamase KPC-2 and SHV-12 gene by Etest
Enterobacter cloacae [14] = assay: Antimicrobial activity against Enterobacter cloacae isolate 658 containing PFGE genetic clone B expressing qnrB2 and beta-lactamase KPC-2 and SHV-12 gene by Etest
Enterobacter cloacae [15] = assay: Antimicrobial activity against Enterobacter cloacae isolate 151 containing PFGE genetic clone A expressing qnrB2 and beta-lactamase KPC-2 gene by Etest
Enterobacter cloacae [16] = assay: Antimicrobial activity against Enterobacter cloacae isolate 781 containing PFGE genetic clone B expressing qnrB2 and beta-lactamase KPC-2 and SHV-12 gene by Etest
Enterobacter cloacae [17] = assay: Antimicrobial activity against Enterobacter cloacae isolate 293 containing PFGE genetic clone A expressing qnrB2 and beta-lactamase KPC-2 and SHV-12 gene by Etest
Escherichia coli [18] = assay: Antimicrobial activity against Escherichia coli T-622 harboring expressing qnrB2 and beta-lactamase KPC-2 and SHV-12 gene by Etest; summary of the method: as §1
Enterobacter cloacae [19] = assay: Antimicrobial activity against Enterobacter cloacae isolate 533 containing PFGE genetic clone A expressing qnrB2 and beta-lactamase KPC-2 and SHV-12 gene by Etest

Row | SMILES | MIC (Enterobacter cloacae [1]) [µg/mL] | MIC (Enterobacter cloacae [2]) [µg/mL] | MIC (Enterobacter cloacae [3]) [µg/mL] | MIC (Enterobacter cloacae [4]) [µg/mL] | MIC (Escherichia coli [5]) [µg/mL] | MIC (Enterobacter cloacae [6]) [µg/mL] | MIC (Enterobacter cloacae [7]) [µg/mL] | MIC (Enterobacter cloacae [8]) [µg/mL] | MIC (Escherichia coli [9]) [µg/mL] | MIC (Enterobacter cloacae [10]) [µg/mL] | MIC (Enterobacter cloacae [11]) [µg/mL] | MIC (Escherichia coli [12]) [µg/mL] | MIC (Enterobacter cloacae [13]) [µg/mL] | MIC (Enterobacter cloacae [14]) [µg/mL] | MIC (Enterobacter cloacae [15]) [µg/mL] | MIC (Enterobacter cloacae [16]) [µg/mL] | MIC (Enterobacter cloacae [17]) [µg/mL] | MIC (Escherichia coli [18]) [µg/mL] | MIC (Enterobacter cloacae [19]) [µg/mL]
1 | C[C@@H](O)[C@H]1C(=O)N2C(C(=O)O)=C(S[C@@H]3CN[C@H](C(=O)Nc4cccc(C(=O)O)c4)C3)[C@H](C)[C@H]12 | 32 (≈ 67.3 µM) | > 32 | 4 (≈ 8.41 µM) | 16 (≈ 33.6 µM) | 8 (≈ 16.8 µM) | 4 (≈ 8.41 µM) | 24 (≈ 50.5 µM) | 8 (≈ 16.8 µM) | 12 (≈ 25.2 µM) | 16 (≈ 33.6 µM) | > 32 | 0.012 (≈ 0.0252 µM) | 32 (≈ 67.3 µM) | 12 (≈ 25.2 µM) | > 32 | > 32 | > 32 | 8 (≈ 16.8 µM) | 24 (≈ 50.5 µM)
2 | C[C@@H](O)[C@H]1C(=O)N2C(C(=O)O)=C(SCCNC=N)C[C@H]12 [IMIPENEM ANHYDROUS] | 16 (≈ 53.4 µM) | 24 (≈ 80.2 µM) | 8 (≈ 26.7 µM) | 32 (≈ 107 µM) | 8 (≈ 26.7 µM) | 8 (≈ 26.7 µM) | 16 (≈ 53.4 µM) | 6 (≈ 20 µM) | 3 (≈ 10 µM) | 32 (≈ 107 µM) | > 32 | 0.125 (≈ 0.418 µM) | 24 (≈ 80.2 µM) | > 32 | 12 (≈ 40.1 µM) | > 32 | > 32 | 4 (≈ 13.4 µM) | 4 (≈ 13.4 µM)
